Calls of active or inactive are those of the source. The calls are words filed in the database; no cut-off is given here.
What was measured:
[1] = species on record: Homo sapiens; experiment: Inhibition of human neutrophil leukotriene B4 induced neutrophil chemotaxis; type: functional
How it was run: (§1)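 Human neutrophils isolated from citrated peripheral blood by 5% dextran sedimentation, Histopaque centrifugation and hypotonic erythrocyte lysis. 3×10^6 cells/mL in HEPES-buffered HBSS in upper well of modified Boyden chamber; lower well, across polycarbonate membrane, held HBSS or 3×10^-8 M LTB4 ± compound. 90 min, 37 °C; lower-well cells lysed, nuclei counted (Coulter); % inhibition after subtracting mean HBSS random migration.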

[2] = test system: Homo sapiens; experiment: Blood plasma levels of compound after 40 mg/kg oral dose of compound at 12 hr; type: functional, organism-based; parameters: dose 40 mg/kg
How it was run: (§2)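 Single 40 mg/kg oral dose; blood plasma drug level sampled at 1 h and 12 h after dosing.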

[3] = species on record: Bos taurus; experiment: Inhibition of bovine heart phosphodiesterase at 50 uM (no inhibition)
[4] = test system: Cavia porcellus; experiment: Topical effective dose when coapplied with phorbol ester (PMA) was assessed by ear weight as a reflection of edema; type: functional
[5] = species on record: Homo sapiens; experiment: Inhibition of human neutrophil leukotriene B4 induced neutrophil degranulation; type: functional
How it was run: (§3)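 Human neutrophils (3×10^6 in 1 mL HBSS) preincubated with cytochalasin B (5 µg) 5 min at 37 °C, then compound 7 min, then stimulated 2-20 min with LTB4 5×10^-8 M. Degranulation read as myeloperoxidase released into medium; pellets sonicated in phosphate buffer with 0.4% Triton X-100, supernatants brought to 0.4% Triton, both assayed.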

[6] = target: T1, Cysteinyl leukotriene receptor 1 (Cavia porcellus) (UniProt Q2NNR5); experiment: Inhibition of binding to the leukotriene D4 receptor at 1*10e-5 M concentration
T1 sequence (whole entry): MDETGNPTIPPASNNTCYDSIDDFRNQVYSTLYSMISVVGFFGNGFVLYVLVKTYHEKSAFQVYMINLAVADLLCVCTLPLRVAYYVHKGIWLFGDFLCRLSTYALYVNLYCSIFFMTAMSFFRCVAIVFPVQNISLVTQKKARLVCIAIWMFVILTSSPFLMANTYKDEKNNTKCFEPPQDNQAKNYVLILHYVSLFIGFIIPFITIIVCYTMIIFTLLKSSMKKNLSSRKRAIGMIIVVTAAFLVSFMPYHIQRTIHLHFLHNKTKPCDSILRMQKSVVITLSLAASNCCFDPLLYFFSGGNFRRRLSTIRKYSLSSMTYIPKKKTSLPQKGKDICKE
How it was run: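 Competition binding at LTD4 receptor: protein adjusted to about 0.1 nM receptor with 1 nM [3H]LTD4, 30 min at 24 °C; bound and free ligand separated by filtration. Compound tested at 1×10^-5 M.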

[7] = test system: Homo sapiens; experiment: Blood plasma levels of compound after 40 mg/kg oral dose of compound at 1 hr; type: functional, organism-based; parameters: dose 40 mg/kg; how it was run: as §2
[8] = species on record: Homo sapiens; experiment: Inhibition of human neutrophil leukotriene B4 induced neutrophil degranulation at 10e-5 M compound concentration; NA = not active; type: functional; how it was run: as §3
[9] = species on record: Homo sapiens; experiment: Inhibition of human neutrophil leukotriene B4 induced neutrophil chemotaxis at 10e-5 M compound concentration; NA = not active; type: functional; how it was run: as §1

IC50 [1] | inhibition [3] | IC50 [5] | inhibition [6] | Structure (SMILES) | Plasma level [2] | ED50 [4] | Plasma level [7] | Activity [8] | Activity [9]
2 µM | inactive | 1 µM | 4% | CCCc1c(OCCCOc2ccc(C(C)=O)c(OC)c2CCC)ccc2c1OC(C(=O)O)CC2 (centres undefined) [SC-41390] | 12 µg/mL | 4.1 uM ear-1 | 7 µg/mL |  | 
 |  |  |  | CCCc1c(OCCCOc2ccc3c(c2CCC)OC(C(=O)O)CC3)ccc(C(C)=O)c1O (centres undefined) |  |  |  | inactive | inactive

Source: ChEMBL document CHEMBL1124474, “7-[3-(4-acetyl-3-methoxy-2-propylphenoxy)propoxy]-3,4-dihydro-8- propyl-2H-1-benzopyran-2-carboxylic acid: an orally active selective leukotriene B4 receptor antagonist” (J Med Chem, 1989)
